According to ChEMBL document CHEMBL2380254, “Optimization of tocotrienols as antiproliferative and antimigratory leads” (Eur J Med Chem, 2013):

What was measured:
Format in all cases: functional
[1] = tested on: T47D; assay: Growth inhibition of human T47D cells assessed as cell growth at 10 uM after 48 hrs by sulforhodamine B assay; settings: read-out: Activity
Procedure, shortened: (§1)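 Single-dose NCI-60 test at 10 µM. Cells were grown in RPMI 1640 with 5% FBS and 2 mM L-glutamine, preincubated 24 h, with T0 plates TCA-fixed. Exposure was 48 h at 37 °C, 5% CO2. Cells were fixed with cold TCA (final 10%, 4 °C, 60 min), stained with SRB and read at 515 nm. Percent growth was taken relative to T0 and untreated control; negative values denote cell kill.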

[2] = Growth inhibition of human Hs 578T cells assessed as cell growth at 10 uM after 48 hrs by sulforhodamine B assay; settings: read-out: Activity
Procedure, shortened: (§2)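 NCI-60 single-dose screen at 10 µM: cells in RPMI 1640 with 5% FBS, preincubated 24 h, then exposed 48 h at 37 °C. TCA fixation (16% final for suspension cells), SRB staining, absorbance 515 nm. Percent growth relative to time-zero and untreated control plates; negative values indicate cell kill.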

[3] = tested on: PC-3; assay: Growth inhibition of human PC3 cells assessed as cell growth at 10 uM after 48 hrs by sulforhodamine B assay; settings: PC-3, 48 h, read-out: Activity
Procedure, shortened: (§3)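 Single-dose NCI-60 screen: adherent cells in RPMI 1640 with 5% FBS were exposed to 10 µM for 48 h at 37 °C after a 24 h preincubation. They were fixed in situ with cold TCA (10% final), stained with 0.4% SRB in 1% acetic acid, solubilized in 10 mM Tris base, and read at 515 nm. Percent growth was taken relative to time-zero and control plates.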

[4] = tested on: CAKI-1; assay: Growth inhibition of human CAKI-1 cells assessed as cell growth at 10 uM after 48 hrs by sulforhodamine B assay; settings: CAKI-1, 48 h, read-out: Activity; procedure, shortened: as §2
[5] = tested on: A498; assay: Growth inhibition of human A498 cells assessed as cell growth at 10 uM after 48 hrs by sulforhodamine B assay; settings: A498, 48 h, read-out: Activity; procedure, shortened: as §2
[6] = Growth inhibition of human NCI-ADR-RES cells assessed as cell growth at 10 uM after 48 hrs by sulforhodamine B assay; settings: read-out: Activity; procedure, shortened: as §3
[7] = tested on: OVCAR-4; assay: Growth inhibition of human OVCAR4 cells assessed as cell growth at 10 uM after 48 hrs by sulforhodamine B assay; settings: OVCAR-4, 48 h, read-out: Activity; procedure, shortened: as §3
[8] = tested on: UACC-62; assay: Growth inhibition of human UACC62 cells assessed as cell growth at 10 uM after 48 hrs by sulforhodamine B assay; settings: UACC-62, 48 h, read-out: Activity; procedure, shortened: as §1
[9] = tested on: Malme-3M; assay: Growth inhibition of human MALME-3M cells assessed as cell growth at 10 uM after 48 hrs by sulforhodamine B assay; settings: read-out: Activity; procedure, shortened: as §3
[10] = tested on: SNB-75; assay: Growth inhibition of human SNB75 cells assessed as cell growth at 10 uM after 48 hrs by sulforhodamine B assay; settings: SNB-75, 48 h, read-out: Activity; procedure, shortened: as §1
[11] = tested on: SW-620; assay: Growth inhibition of human SW620 cells assessed as cell growth at 10 uM after 48 hrs by sulforhodamine B assay; settings: SW-620, 48 h, read-out: Activity; procedure, shortened: as §1
[12] = Growth inhibition of human HCC2998 cells assessed as cell growth at 10 uM after 48 hrs by sulforhodamine B assay; settings: HCC 2998, 48 h, read-out: Activity; procedure, shortened: as §2
[13] = tested on: K562; assay: Growth inhibition of human K562 cells assessed as cell growth at 10 uM after 48 hrs by sulforhodamine B assay; settings: K562, 48 h, read-out: Activity; procedure, shortened: as §2
[14] = tested on: HL-60(TB); assay: Growth inhibition of human HL-60(TB) cells assessed as cell growth at 10 uM after 48 hrs by sulforhodamine B assay; settings: HL-60, 48 h, read-out: Activity
Procedure, shortened: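 NCI-60 single-dose screen run at 10 µM on HL-60(TB) suspension cells in RPMI 1640 with 5% FBS and 2 mM L-glutamine. Cells were preincubated for 24 h, with a time-zero plate fixed then. Exposure lasted 48 h at 37 °C. Settled cells were fixed with TCA (16% final), stained with SRB and read at 515 nm. Percent growth is relative to control and T0.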

[15] = tested on: CCRF-CEM; assay: Growth inhibition of human CCRF-CEM cells assessed as cell growth at 10 uM after 48 hrs by sulforhodamine B assay; settings: read-out: Activity; procedure, shortened: as §2
[16] = tested on: T47D; assay: Growth inhibition of human T47D cells after 48 hrs by sulforhodamine B assay
Procedure, shortened: (§4)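 NCI-60 five-dose screen. Cells were grown in RPMI 1640 with 5% FBS and 2 mM L-glutamine, plated at 5000–40,000 cells/well and incubated 24 h before dosing, with T0 plates TCA-fixed. DMSO stocks were diluted to doses of […] and exposed 48 h at 37 °C, 5% CO2. Cells were fixed with cold TCA (final 10%, 60 min, 4 °C), stained with 0.4% SRB in 1% acetic acid for 10 min, solubilized in 10 mM trizma base and read at 515 nm. GI50 is where 100×(T−T0)/(C−T0)=50.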

[17] = Growth inhibition of human Hs 578T cells after 48 hrs by sulforhodamine B assay
Procedure, shortened: (§5)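 NCI-60 screen: cells in RPMI 1640 with 5% FBS and 2 mM glutamine, 5000–40,000 cells/well, preincubated 24 h. Five concentrations (10-fold dilutions; 100 to 0.001 µM) applied for 48 h at 37 °C. TCA fixation, SRB stain, absorbance at 515 nm. Time-zero plates included; GI50 where 100×(T−T0)/(C−T0)=50.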

[18] = tested on: DU-145; assay: Growth inhibition of human DU145 cells after 48 hrs by sulforhodamine B assay; settings: DU-145, 48 h; procedure, shortened: as §5
[19] = tested on: PC-3; assay: Growth inhibition of human PC3 cells after 48 hrs by sulforhodamine B assay; settings: PC-3, 48 h
Procedure, shortened: (§6)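 NCI-60 panel cells grown in RPMI 1640 with 5% FBS and 2 mM L-glutamine, seeded at 5000–40,000 cells/well and preincubated 24 h. Five 10-fold dilutions (0.001–100 µM) from DMSO stocks were added for 48 h at 37 °C. Adherent cells were fixed with cold TCA (10% final) for 60 min at 4 °C, stained with 0.4% SRB, and read at 515 nm. GI50 was set where 100×(T−T0)/(C−T0)=50.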

[20] = tested on: ACHN; assay: Growth inhibition of human ACHN cells after 48 hrs by sulforhodamine B assay; procedure, shortened: as §5
[21] = tested on: OVCAR-5; assay: Growth inhibition of human OVCAR5 cells after 48 hrs by sulforhodamine B assay; settings: OVCAR-5, 48 h; procedure, shortened: as §6
[22] = tested on: OVCAR-3; assay: Growth inhibition of human OVCAR3 cells after 48 hrs by sulforhodamine B assay; settings: OVCAR-3, 48 h; procedure, shortened: as §6
[23] = tested on: U-251; assay: Growth inhibition of human U251 cells after 48 hrs by sulforhodamine B assay; settings: U-251, 48 h; procedure, shortened: as §4
[24] = tested on: SF-268; assay: Growth inhibition of human SF268 cells after 48 hrs by sulforhodamine B assay; settings: SF-268, 48 h; procedure, shortened: as §6
[25] = tested on: HCT-15; assay: Growth inhibition of human HCT15 cells after 48 hrs by sulforhodamine B assay; settings: HCT-15, 48 h; procedure, shortened: as §5

SMILES	growth at 10 µM [1] [%]	growth at 10 µM [3] [%]	growth at 10 µM [4] [%]	growth at 10 µM [5] [%]	growth at 10 µM [6] [%]	growth at 10 µM [7] [%]	growth at 10 µM [8] [%]	growth at 10 µM [9] [%]	growth at 10 µM [10] [%]	growth at 10 µM [11] [%]	growth at 10 µM [12] [%]	growth at 10 µM [13] [%]	growth at 10 µM [14] [%]	growth at 10 µM [15] [%]	GI50 [16] [nM]	GI50 [17] [nM]	GI50 [18] [nM]	GI50 [19] [nM]	GI50 [20] [nM]	GI50 [21] [nM]	further results
CC(C)=CCC/C(C)=C/CC/C(C)=C/CC[C@]1(C)CCc2c3c(cc(C)c2O1)OCN(CCCCCO)C3	59.5	63.7	74.4	89.7	43.1	43.3	93.2	116	74.8	-83.7	-48.5	-35	58.3	38.4	6170	7260	6280	5710	5740	5930	growth at 10 µM [2]: 36.6%; GI50 [22]: 6710 nM; GI50 [23]: 5710 nM; GI50 [24]: 7130 nM; GI50 [25]: 6240 nM
COc1ccc(CCN2COc3cc(C)c4c(c3C2)CC[C@@](C)(CC/C=C(\C)CC/C=C(\C)CCC=C(C)C)O4)cc1OC	31.2	62.1	79.8	83.2	49.1	40.1	91.7	72.9	45.2	-98.1	-87.2	3.17	15.4	0.64	1940	2300	1940	1870	1750	1860	GI50 [22]: 2000 nM; GI50 [23]: 1670 nM; GI50 [24]: 2130 nM; GI50 [25]: 1930 nM
CC(C)=CCC/C(C)=C/CC/C(C)=C/CC[C@]1(C)CCc2c3c(cc(C)c2O1)OCN(C1CCN(Cc2ccccc2)CC1)C3	89.3	33.2	75.3	63.2	62.9	59	93.6	122	62.5	100	-36.1	-29.3	-18.9	2.34	2180	1510	1890	581	1880	2170	growth at 10 µM [2]: -6.43%; GI50 [22]: 1390 nM; GI50 [23]: 1510 nM; GI50 [24]: 1670 nM; GI50 [25]: 4030 nM
